Test results: ChEMBL document CHEMBL4706708, “Improving the solubility of anti-proliferative thieno[2,3-b]quinoline-2-carboxamides” (Bioorg Med Chem, 2021)
In brackets after ≈: the same amount, converted by molar mass.

Tests used:
MDA-MB-231 = test: Antiproliferative activity against human MDA-MB-231 cells assessed as cell growth at 1 uM measured after 3 days by [3H]-thymidine incorporation assay relative to control; format: functional; details: MDA-MB-231, 72 h, time 3 day, read-out: Activity
In short: (§1)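 HCT116 and MDA-MB-231 cells from ATCC, seeded at 3000 cells/well, exposed to inhibitor for three days; 0.04 µCi 3H-thymidine added per well 5 h before harvest onto glass fibre filters, incorporation counted by scintillation and expressed relative to untreated controls. Triplicate wells, at least two independent experiments. Single-point screen at 1 µM; IC50 determined from varying concentrations.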

[1] = Thermodynamic solubility of compound in water measured after 15 mins RP-HPLC analysis; format: physicochemical; details: read-out: Therm_solubility
HCT-116 = test: Antiproliferative activity against human HCT-116 cells assessed as cell growth at 1 uM measured after 3 days by [3H]-thymidine incorporation assay relative to control; format: functional; details: HCT-116, 72 h, time 3 day, read-out: Activity; in short: as §1

| SMILES | solubility thermodynamic at 0.25 h [1] [µg/mL] | growth at 1 µM (MDA-MB-231) [%] | growth at 1 µM (HCT-116) [%] |
| --- | --- | --- | --- |
| CC(=O)c1cc2c(N)c(C(=O)Nc3ccccc3Cl)sc2nc1C | 0.13 (≈ 0.361 µM) | 99.6 | 87.3 |
| CN1CCc2nc3sc(C(=O)Nc4ccccc4)c(N)c3cc2C1 |  | 91.2 | 100 |
| CC(=O)c1cc2c(N)c(C(=O)Nc3cccc(C(F)(F)F)c3C)sc2nc1C | 1.17 (≈ 2.87 µM) | 67.7 | 106 |
| Nc1c(C(=O)Nc2cccc3ncccc23)sc2nc3c(cc12)C(=O)CCC3 | 0.41 (≈ 1.06 µM) | 96.9 | 96.3 |
| CC(=O)c1cc2c(N)c(C(=O)Nc3cncc4ccccc34)sc2nc1C | 0.09 (≈ 0.239 µM) | 105 | 96.2 |
| CC(=O)c1cc2c(N)c(C(=O)Nc3cccc4ccncc34)sc2nc1C | 1.06 (≈ 2.82 µM) | 101 | 108 |
| Nc1c(C(=O)Nc2cncc3ccccc23)sc2nc3c(cc12)C(=O)CCC3 | 0.71 (≈ 1.83 µM) | 111 | 97.8 |
| Nc1c(C(=O)Nc2ccccn2)sc2nc3c(cc12)C(=O)CCC3 | 0.64 (≈ 1.89 µM) | 27 | 10.2 |
| COc1cccc(NC(=O)c2sc3nc(C)c(C(C)=O)cc3c2N)c1 | 1.1 (≈ 3.09 µM) | 96 | 96.5 |
| Cc1nc2sc(C(=O)Nc3ccncc3)c(N)c2cc1C(C)O (stereo not drawn) | 2.85 (≈ 8.68 µM) | 113 | 111 |
| Cc1ccccc1NC(=O)c1sc2nc3c(cc2c1N)COCC3 | 7.52 (≈ 22.2 µM) | 103 | 101 |
| Cc1nc2sc(C(=O)Nc3cccc4ncccc34)c(N)c2cc1C(C)O (stereo not drawn) | 0.89 (≈ 2.35 µM) | 112 | 92 |
| Cc1nc2sc(C(=O)Nc3ccnc4ccccc34)c(N)c2cc1C(C)O (stereo not drawn) | 18.5 (≈ 49 µM) | 107 | 93.6 |
| CC(=O)c1cc2c(N)c(C(=O)Nc3ccccn3)sc2nc1C | 0.45 (≈ 1.38 µM) | 92.9 | 91.7 |
| Cc1nc2sc(C(=O)Nc3cccc4cccnc34)c(N)c2cc1C(C)O (stereo not drawn) |  | 102 | 110 |
| Cc1nc2sc(C(=O)Nc3cccc4c3OCCO4)c(N)c2cc1C(C)O (stereo not drawn) | 3.06 (≈ 7.94 µM) | 62.3 | 58.4 |
| CC(=O)c1cc2c(N)c(C(=O)Nc3cccc(F)c3C)sc2nc1C | 0.35 (≈ 0.979 µM) | 114 | 103 |
| Cc1nc2sc(C(=O)Nc3ccccn3)c(N)c2cc1C(C)O (stereo not drawn) | 5.43 (≈ 16.5 µM) | 93.8 | 96.5 |
| COc1ccc(NC(=O)c2sc3nc(C)c(C(C)O)cc3c2N)cc1 (stereo not drawn) | 1.79 (≈ 5.01 µM) | 114 | 97.5 |

Further lines, with some results ahead:

| solubility thermodynamic at 0.25 h [1] [µg/mL] | SMILES | growth at 1 µM (MDA-MB-231) [%] | growth at 1 µM (HCT-116) [%] |
| --- | --- | --- | --- |
| 0.213 (≈ 0.474 µM) | Nc1c(C(=O)Nc2cccc(Cl)c2)sc2nc3c(cc12)CN(Cc1ccccc1)CC3 | 80.5 | 89.9 |
| 0.26 (≈ 0.607 µM) | Cc1ccccc1NC(=O)c1sc2nc3c(cc2c1N)CN(Cc1ccccc1)CC3 | 109 | 96.4 |
| 0.197 (≈ 0.443 µM) | COc1ccc(NC(=O)c2sc3nc4c(cc3c2N)CN(Cc2ccccc2)CC4)cc1 | 94.1 | 87.4 |
| 0.7 (≈ 1.48 µM) | Nc1c(C(=O)Nc2ccc3c(c2)OCCO3)sc2nc3c(cc12)CN(Cc1ccccc1)CC3 | 94.9 | 83.2 |
| 0.3 (≈ 0.675 µM) | COc1cccc(NC(=O)c2sc3nc4c(cc3c2N)CN(Cc2ccccc2)CC4)c1 | 90.7 | 85.2 |
| 1.93 (≈ 4.21 µM) | Nc1c(C(=O)Nc2ccccc2)sc2nc3c(cc12)CN(C(=O)OCc1ccccc1)CC3 | 17.5 | 3.1 |
| 40.5 (≈ 125 µM) | Nc1c(C(=O)Nc2ccccc2)sc2nc3c(cc12)CNCC3 | 89.7 | 100 |
| 1.17 (≈ 2.51 µM) | Nc1c(C(=O)Nc2cccc3cccnc23)sc2nc3c(cc12)CN(Cc1ccccc1)CC3 | 104 | 98.2 |
| 0.84 (≈ 1.88 µM) | Cc1c(F)cccc1NC(=O)c1sc2nc3c(cc2c1N)CN(Cc1ccccc1)CC3 | 97.3 | 98.1 |
| 2.17 (≈ 5.59 µM) | CN1CCc2nc3sc(C(=O)Nc4cccc5ccccc45)c(N)c3cc2C1 | 89 | 93.5 |
| 1.03 (≈ 3.17 µM) | Nc1c(C(=O)Nc2ccccc2)sc2nc3c(cc12)COCC3 | 98.9 | 91.5 |
